Laboratory results taken from ChEMBL document CHEMBL4354826, “Structure-Based Discovery of SD-36 as a Potent, Selective, and Efficacious PROTAC Degrader of STAT3 Protein” (J Med Chem, 2019).
Calls of active or inactive are those of the source. The rule behind the calls is not given here.

Columns and labels:
[1] = molecular target: T1, Protein cereblon/Signal transducer and activator of transcription 3 (Homo sapiens, UniProt P40763+Q96SW2); experiment: Protac activity at CRBN/STAT3 in human MOLM16 cells assessed as degradation of phosphorylated STAT3 Y705 upto 10 uM incubated for 4 hrs by Western blot analysis; format: cell-based
Outline: (§1)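 Molm-16 cells treated 4 h with serially diluted compound. Lysates immunoblotted (SDS–PAGE, PVDF, 5% blocker/TBST, chemiluminescence) for total STAT3 and pSTAT3 Y705. DC50 taken as the concentration reducing total STAT3 by 50%.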
Target sequence in this assay (P40763 2-770 limits assumed): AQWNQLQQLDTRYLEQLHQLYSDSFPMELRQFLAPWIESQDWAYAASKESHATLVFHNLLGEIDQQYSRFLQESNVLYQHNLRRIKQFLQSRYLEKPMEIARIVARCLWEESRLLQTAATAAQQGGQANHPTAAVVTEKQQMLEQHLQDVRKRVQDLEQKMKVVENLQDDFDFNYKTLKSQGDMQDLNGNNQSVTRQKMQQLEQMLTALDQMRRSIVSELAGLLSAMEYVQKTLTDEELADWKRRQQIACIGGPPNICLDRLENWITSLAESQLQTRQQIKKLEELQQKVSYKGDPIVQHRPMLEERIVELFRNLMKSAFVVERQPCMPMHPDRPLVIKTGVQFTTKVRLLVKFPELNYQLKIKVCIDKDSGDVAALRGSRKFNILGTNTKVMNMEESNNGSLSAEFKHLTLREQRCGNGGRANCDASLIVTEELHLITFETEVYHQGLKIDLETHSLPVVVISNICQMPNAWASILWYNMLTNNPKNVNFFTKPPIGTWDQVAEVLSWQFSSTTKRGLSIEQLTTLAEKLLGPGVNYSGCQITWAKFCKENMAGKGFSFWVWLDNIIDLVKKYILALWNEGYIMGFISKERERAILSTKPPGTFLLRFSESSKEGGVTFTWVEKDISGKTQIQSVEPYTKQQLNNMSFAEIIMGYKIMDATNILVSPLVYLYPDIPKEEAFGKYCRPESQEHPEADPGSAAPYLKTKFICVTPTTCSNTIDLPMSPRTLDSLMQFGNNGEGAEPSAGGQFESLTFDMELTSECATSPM
Target sequence in this assay (Q96SW2 whole entry partner): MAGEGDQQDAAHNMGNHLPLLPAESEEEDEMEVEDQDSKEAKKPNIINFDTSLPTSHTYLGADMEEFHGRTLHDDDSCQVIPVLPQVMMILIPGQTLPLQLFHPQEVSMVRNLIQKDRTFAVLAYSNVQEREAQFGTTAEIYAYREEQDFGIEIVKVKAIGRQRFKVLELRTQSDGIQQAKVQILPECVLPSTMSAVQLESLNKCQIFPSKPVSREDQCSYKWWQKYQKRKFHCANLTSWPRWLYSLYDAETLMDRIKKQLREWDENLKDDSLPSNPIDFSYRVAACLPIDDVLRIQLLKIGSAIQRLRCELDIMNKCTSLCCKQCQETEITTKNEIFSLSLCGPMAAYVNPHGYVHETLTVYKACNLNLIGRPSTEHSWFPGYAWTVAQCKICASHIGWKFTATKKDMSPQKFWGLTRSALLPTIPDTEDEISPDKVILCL

[2] = molecular target: T1, Protein cereblon/Signal transducer and activator of transcription 3; experiment: Protac activity at CRBN/STAT3 in human MOLM16 cells assessed as degradation of STAT3 up to 10 uM incubated for 4 hrs by Western blot analysis; format: cell-based; outline: as §1
Target sequence in this assay (P40763 2-770 limits assumed): as the sequence (P40763 2-770 limits assumed) above
Target sequence in this assay (Q96SW2 whole entry partner): as the sequence (Q96SW2 whole entry partner) above

[3] = Antiproliferative activity against human MOLM16 cells assessed as reduction in cell viability incubated for 4 days by cell-titer glo luminescent assay; format: functional, cell-based; conditions: MOLM16, 96 h
Outline: (§2)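 Viability assay: cells incubated with serially diluted compounds for 4 days, viability read by CellTiter-Glo luminescence; IC50 from concentration–response.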

[4] = molecular target: T1, Protein cereblon/Signal transducer and activator of transcription 3; experiment: Protac activity at CRBN/STAT3 in human MOLM16 cells assessed as degradation of STAT3 incubated for 4 hrs by Western blot analysis; format: cell-based; outline: as §1
[5] = molecular target: T1, Protein cereblon/Signal transducer and activator of transcription 3; experiment: Protac activity at CRBN/STAT3 in human SUDHL1 cells assessed as degradation of STAT3 incubated for 16 hrs by Western blot analysis; format: cell-based
Target sequence in this assay (P40763 whole entry): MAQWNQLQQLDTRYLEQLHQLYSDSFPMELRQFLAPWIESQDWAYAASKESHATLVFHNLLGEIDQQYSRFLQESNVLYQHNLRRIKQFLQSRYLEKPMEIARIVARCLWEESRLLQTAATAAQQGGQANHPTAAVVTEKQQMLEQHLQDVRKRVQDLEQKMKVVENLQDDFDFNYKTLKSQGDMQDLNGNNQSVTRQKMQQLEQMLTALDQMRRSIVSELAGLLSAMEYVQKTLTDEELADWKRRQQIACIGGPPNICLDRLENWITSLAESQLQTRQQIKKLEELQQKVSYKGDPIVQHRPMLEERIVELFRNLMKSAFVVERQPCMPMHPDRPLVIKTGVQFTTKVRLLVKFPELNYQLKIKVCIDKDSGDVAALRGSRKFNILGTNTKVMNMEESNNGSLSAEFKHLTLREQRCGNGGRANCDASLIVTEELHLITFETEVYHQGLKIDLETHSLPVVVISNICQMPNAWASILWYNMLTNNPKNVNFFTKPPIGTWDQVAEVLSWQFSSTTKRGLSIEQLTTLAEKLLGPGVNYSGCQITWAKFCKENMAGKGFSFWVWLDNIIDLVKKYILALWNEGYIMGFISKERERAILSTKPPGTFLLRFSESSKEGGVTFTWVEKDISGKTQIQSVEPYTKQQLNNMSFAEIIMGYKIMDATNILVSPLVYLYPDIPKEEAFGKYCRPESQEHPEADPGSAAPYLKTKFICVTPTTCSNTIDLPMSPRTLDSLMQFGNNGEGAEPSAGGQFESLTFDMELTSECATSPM
Target sequence in this assay (Q96SW2 whole entry): as the sequence (Q96SW2 whole entry partner) above

SU-DHL-1 = experiment: Antiproliferative activity against human SUDHL1 cells assessed as reduction in cell viability incubated for 4 days by cell-titer glo luminescent assay; format: functional, cell-based; conditions: SU-DHL-1, 96 h; outline: as §2
[6] = molecular target: T2, Signal transducer and activator of transcription 3 (Homo sapiens, UniProt P40763); experiment: Binding affinity to recombinant human His/SUMO-tagged STAT3 (127 to 688 residues) expressed in Escherichia coli Rosetta (DE3) incubated for 1 hr by fluorescence polarization assay
T2 sequence (P40763 whole entry, the tested form may be a part): as the sequence (P40763 whole entry) above

[7] = molecular target: T1, Protein cereblon/Signal transducer and activator of transcription 3; experiment: Protac activity at CRBN/STAT3 in human SUDHL1 cells assessed as degradation of STAT3 upto 5 uM incubated for 16 hrs by Western blot analysis; format: cell-based
Target sequence in this assay (P40763 2-770 limits assumed): as the sequence (P40763 2-770 limits assumed) above
Target sequence in this assay (Q96SW2 whole entry partner): as the sequence (Q96SW2 whole entry partner) above

[8] = molecular target: T1, Protein cereblon/Signal transducer and activator of transcription 3; experiment: Protac activity at CRBN/STAT3 in human SUDHL1 cells assessed as degradation of phosphorylated STAT3 Y705 upto 5 uM incubated for 16 hrs by Western blot analysis; format: cell-based
Target sequence in this assay (P40763 2-770 limits assumed): as the sequence (P40763 2-770 limits assumed) above
Target sequence in this assay (Q96SW2 whole entry partner): as the sequence (Q96SW2 whole entry partner) above

[9] = molecular target: T2, Signal transducer and activator of transcription 3; experiment: Potency index, ratio of Ki of CJ-887 to Ki of compound for binding affinity to recombinant human His/SUMO-tagged STAT3 (127 to 688 residues) expressed in Escherichia coli Rosetta (DE3) incubated for 1 hr by fluorescence polarization assay
[10] = molecular target: T1, Protein cereblon/Signal transducer and activator of transcription 3; experiment: Protac activity at CRBN/STAT3 in human MOLM16 cells assessed as degradation of STAT3 at 1 uM incubated for 4 hrs by Western blot analysis; format: cell-based; outline: as §1
Target sequence in this assay (P40763 2-770 limits assumed): as the sequence (P40763 2-770 limits assumed) above
Target sequence in this assay (Q96SW2 whole entry partner): as the sequence (Q96SW2 whole entry partner) above

[11] = molecular target: T1, Protein cereblon/Signal transducer and activator of transcription 3; experiment: Protac activity at CRBN/STAT3 in human MOLM16 cells assessed as degradation of phosphorylated STAT3 Y705 at 1 uM incubated for 4 hrs by Western blot analysis; format: cell-based; outline: as §1
Target sequence in this assay (P40763 2-770 limits assumed): as the sequence (P40763 2-770 limits assumed) above
Target sequence in this assay (Q96SW2 whole entry partner): as the sequence (Q96SW2 whole entry partner) above

Structure (SMILES) | IC50 [3] [nM] | DC50 [4] [nM] | also measured
NC(=O)CC[C@H](NC(=O)[C@@H]1CC[C@@H]2CCN(C(=O)CCCCCC#Cc3cccc4c3CN(C3CCC(=O)NC3=O)C4=O)C[C@H](NC(=O)c3cc4cc(CP(=O)(O)O)ccc4[nH]3)C(=O)N21)C(=O)NC(c1ccccc1)c1ccccc1 (some centres undefined) | > 2000 | > 10000 | Activity [1]: inactive; Activity [2]: inactive
NC(=O)CC[C@H](NC(=O)[C@@H]1CC[C@@H]2CCN(C(=O)CCCn3cc(C#Cc4cccc5c4CN(C4CCC(=O)NC4=O)C5=O)cn3)C[C@H](NC(=O)c3cc4cc(C(F)(F)P(=O)(O)O)ccc4[nH]3)C(=O)N21)C(=O)NC(c1ccccc1)c1ccccc1 (some centres undefined) | 232 | 250 | –
NC(=O)CC[C@H](NC(=O)[C@@H]1CC[C@@H]2CCN(C(=O)CC(=O)N3CCC(C#Cc4cccc5c4CN(C4CCC(=O)NC4=O)C5=O)CC3)C[C@H](NC(=O)c3cc4cc(C(F)(F)P(=O)(O)O)ccc4[nH]3)C(=O)N21)C(=O)NC(c1ccccc1)c1ccccc1 (some centres undefined) | 67 | 380 | –
NC(=O)CC[C@H](NC(=O)[C@@H]1CC[C@@H]2CCN(C(=O)CCCCCC#Cc3ccc4c(c3)CN(C3CCC(=O)NC3=O)C4=O)C[C@H](NC(=O)c3cc4cc(C(F)(F)P(=O)(O)O)ccc4[nH]3)C(=O)N21)C(=O)NC(c1ccccc1)c1ccccc1 (some centres undefined) | 104 | 410 | –
NC(=O)CC[C@H](NC(=O)[C@@H]1CC[C@@H]2CCN(C(=O)CCN3CCC(C#Cc4cccc5c4CN(C4CCC(=O)NC4=O)C5=O)CC3)C[C@H](NC(=O)c3cc4cc(C(F)(F)P(=O)(O)O)ccc4[nH]3)C(=O)N21)C(=O)NC(c1ccccc1)c1ccccc1 (some centres undefined) | 360 | 2470 | –
NC(=O)CC[C@H](NC(=O)[C@@H]1CC[C@@H]2CCN(C(=O)CCCCCC#Cc3ccc4c(c3)C(=O)N(C3CCC(=O)NC3=O)C4)C[C@H](NC(=O)c3cc4cc(C(F)(F)P(=O)(O)O)ccc4[nH]3)C(=O)N21)C(=O)NC(c1ccccc1)c1ccccc1 (some centres undefined) | 711 | 360 | –
CNC(=O)[C@H](CCC(N)=O)NC(=O)[C@@H]1CC[C@@H]2CCN(C(=O)CCCCCC#Cc3cccc4c3CN(C3CCC(=O)NC3=O)C4=O)C[C@H](NC(=O)c3cc4cc(C(F)(F)P(=O)(O)O)ccc4[nH]3)C(=O)N21 (some centres undefined) | 226 | 640 | DC50 [5]: 890 nM; IC50 (SU-DHL-1): > 10000 nM
NC(=O)CC[C@H](NC(=O)[C@@H]1CC[C@@H]2CCN(C(=O)N3CCC(CCC#Cc4cccc5c4CN(C4CCC(=O)NC4=O)C5=O)CC3)C[C@H](NC(=O)c3cc4cc(C(F)(F)P(=O)(O)O)ccc4[nH]3)C(=O)N21)C(=O)NC(c1ccccc1)c1ccccc1 (some centres undefined) | 99 | 180 | –
CC(=O)N1CC[C@H]2CC[C@@H](C(=O)N[C@@H](CCC(N)=O)C(=O)NC(c3ccccc3)c3ccccc3)N2C(=O)[C@@H](NC(=O)c2cc3cc(OP(=O)(O)O)ccc3[nH]2)C1 | – | – | Ki [6]: 33 nM
C/C(=C\C(=O)N[C@H]1CN(C(=O)CCCCCC#Cc2cccc3c2CN(C2CCC(=O)NC2=O)C3=O)CC[C@H]2CC[C@@H](C(=O)N[C@@H](CCC(N)=O)C(=O)NC(c3ccccc3)c3ccccc3)N2C1=O)c1ccc(C(F)(F)P(=O)(O)O)cc1 (some centres undefined) | 1250 | 4450 | DC50 [5]: > 10000 nM; Activity [7]: inactive; IC50 (SU-DHL-1): > 10000 nM; Activity [8]: inactive
CN1CC[C@H]2CC[C@@H](C(=O)N[C@@H](CCC(N)=O)C(=O)NCc3ccccc3)N2C(=O)[C@@H](NC(=O)c2cc3cc(C(F)(F)P(=O)(O)O)ccc3[nH]2)C1 | – | – | Ki [6]: 14 nM
NC(=O)CC[C@H](NC(=O)[C@@H]1CC[C@@H]2CCN(C(=O)CCCCCCNc3cccc4c3CN(C3CCC(=O)NC3=O)C4=O)C[C@H](NC(=O)c3cc4cc(C(F)(F)P(=O)(O)O)ccc4[nH]3)C(=O)N21)C(=O)NC(c1ccccc1)c1ccccc1 (some centres undefined) | 59 | 90 | –
NC(=O)CC[C@H](NC(=O)[C@@H]1CC[C@@H]2CCN(C(=O)CCCCCCCc3cccc4c3CN(C3CCC(=O)NC3=O)C4=O)C[C@H](NC(=O)c3cc4cc(C(F)(F)P(=O)(O)O)ccc4[nH]3)C(=O)N21)C(=O)NC(c1ccccc1)c1ccccc1 (some centres undefined) | 63 | 160 | –
CC(=O)N1CC[C@H]2CC[C@@H](C(=O)N[C@@H](CCC(N)=O)C(=O)NC(c3ccccc3)c3ccccc3)N2C(=O)[C@@H](NC(=O)/C=C(\C)c2ccc(C(F)(F)P(=O)(O)O)cc2)C1 | – | – | Ki [6]: 164 nM
CC(=O)N1CC[C@H]2CC[C@@H](C(=O)N[C@@H](CCC(N)=O)C(=O)NC(c3ccccc3)c3ccccc3)N2C(=O)[C@@H](NC(=O)c2cc3cc(CP(=O)(O)O)ccc3[nH]2)C1 | – | – | Ki [6]: 584 nM
NC(=O)CC[C@H](NC(=O)[C@@H]1CC[C@@H]2CCN(C(=O)CCCCCCCCC#Cc3cccc4c3CN(C3CCC(=O)NC3=O)C4=O)C[C@H](NC(=O)c3cc4cc(C(F)(F)P(=O)(O)O)ccc4[nH]3)C(=O)N21)C(=O)NC(c1ccccc1)c1ccccc1 (some centres undefined) | 42 | 150 | –
NC(=O)CC[C@H](NC(=O)[C@@H]1CC[C@@H]2CCN(C(=O)CCCCCCC#Cc3cccc4c3CN(C3CCC(=O)NC3=O)C4=O)C[C@H](NC(=O)c3cc4cc(C(F)(F)P(=O)(O)O)ccc4[nH]3)C(=O)N21)C(=O)NC(c1ccccc1)c1ccccc1 (some centres undefined) | 25 | 90 | –
NC(=O)CC[C@H](NC(=O)[C@@H]1CC[C@@H]2CCN(C(=O)CCCCC#Cc3cccc4c3CN(C3CCC(=O)NC3=O)C4=O)C[C@H](NC(=O)c3cc4cc(C(F)(F)P(=O)(O)O)ccc4[nH]3)C(=O)N21)C(=O)NC(c1ccccc1)c1ccccc1 (some centres undefined) | 78 | 260 | –
NC(=O)CC[C@H](NC(=O)[C@@H]1CC[C@@H]2CCCC[C@H](NC(=O)c3cc4cc(OP(=O)(O)O)ccc4[nH]3)C(=O)N21)C(=O)NCc1ccccc1 | – | – | Ratio Ki [9]: 2; Ki [6]: 25 nM
NC(=O)CC[C@H](NC(=O)[C@@H]1CC[C@@H]2CCN(C(=O)c3cnn(CCCC#Cc4cccc5c4CN(C4CCC(=O)NC4=O)C5=O)c3)C[C@H](NC(=O)c3cc4cc(C(F)(F)P(=O)(O)O)ccc4[nH]3)C(=O)N21)C(=O)NC(c1ccccc1)c1ccccc1 (some centres undefined) | 241 | 180 | –
NC(=O)CC[C@H](NC(=O)[C@@H]1CC[C@@H]2CCN(C(=O)CCCCCC#Cc3cccc4c3CN(C3CCC(=O)NC3=O)C4=O)C[C@H](NC(=O)c3cc4cc(C(F)(F)P(=O)(O)O)ccc4[nH]3)C(=O)N21)C(=O)NCc1ccccc1 (some centres undefined) | 210 | 220 | DC50 [5]: 55 nM; IC50 (SU-DHL-1): 3240 nM
NC(=O)CC[C@H](NC(=O)[C@@H]1CC[C@@H]2CCN(C(=O)CCCCCC#Cc3cccc4c3CN(C3CCC(=O)NC3=O)C4=O)C[C@H](NC(=O)c3cc4cc(OP(=O)(O)O)ccc4[nH]3)C(=O)N21)C(=O)NC(c1ccccc1)c1ccccc1 (some centres undefined) | > 2000 | > 10000 | Activity [1]: inactive; Activity [2]: inactive
NC(=O)CC[C@H](NC(=O)[C@@H]1CC[C@@H]2CCN(CCCCCCC#Cc3cccc4c3CN(C3CCC(=O)NC3=O)C4=O)C[C@H](NC(=O)c3cc4cc(C(F)(F)P(=O)(O)O)ccc4[nH]3)C(=O)N21)C(=O)NC(c1ccccc1)c1ccccc1 (some centres undefined) | 147 | 650 | DC50 [5]: 919 nM; IC50 (SU-DHL-1): > 10000 nM
CN1CC[C@H]2CC[C@@H](C(=O)N[C@@H](CCC(N)=O)C(=O)NC(c3ccccc3)c3ccccc3)N2C(=O)[C@@H](NC(=O)c2cc3cc(C(F)(F)P(=O)(O)O)ccc3[nH]2)C1 | – | – | Ki [6]: 12 nM
CC(=O)N1CC[C@H]2CC[C@@H](C(=O)N[C@@H](CCC(N)=O)C(=O)NCc3ccccc3)N2C(=O)[C@@H](NC(=O)c2cc3cc(C(F)(F)P(=O)(O)O)ccc3[nH]2)C1 | – | – | Ki [6]: 14 nM
NC(=O)CC[C@H](NC(=O)[C@@H]1CC[C@@H]2CCN(C(=O)OCCCCC#Cc3cccc4c3CN(C3CCC(=O)NC3=O)C4=O)C[C@H](NC(=O)c3cc4cc(C(F)(F)P(=O)(O)O)ccc4[nH]3)C(=O)N21)C(=O)NC(c1ccccc1)c1ccccc1 (some centres undefined) | 128 | 240 | DC50 [5]: 49 nM; IC50 (SU-DHL-1): 2370 nM
NC(=O)CC[C@H](NC(=O)[C@@H]1CC[C@@H]2CCCC[C@H](NC(=O)c3cc4cc(C(F)(F)P(=O)(O)O)ccc4[nH]3)C(=O)N21)C(=O)NCc1ccccc1 | – | – | Ratio Ki [9]: 7; Ki [6]: 7 nM
NC(=O)CC[C@H](NC(=O)[C@@H]1CC[C@@H]2CCN(C(=O)CCCC#Cc3cccc4c3CN(C3CCC(=O)NC3=O)C4=O)C[C@H](NC(=O)c3cc4cc(C(F)(F)P(=O)(O)O)ccc4[nH]3)C(=O)N21)C(=O)NC(c1ccccc1)c1ccccc1 (some centres undefined) | 950 | 2630 | Activity [10]: inactive; Activity [11]: inactive; Activity [4]: Dose-dependent effect
